Shown are actives, neighbours in structure and some others; about 2% of the full set was active somewhere.
CSN inh = blocks human CSN-mediated cullin deneddylation; Purified CSN, SCF-Nedd8-OG deneddylation, fluorescence polarization; Q92905; inhibition, % at 12.5 µM; 360,000 tested, 0.38% active;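 active = pattern-corrected inhibition above about 35%, with an unprinted fluorescence ratio check between 0.5 and 1.5, limit read from the data, passing the limit was not always enough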;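 also: 0% = enzyme with substrate and 100% = substrate without enzyme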
Target sequence (Q92905 whole entry, looked up, one chain of several): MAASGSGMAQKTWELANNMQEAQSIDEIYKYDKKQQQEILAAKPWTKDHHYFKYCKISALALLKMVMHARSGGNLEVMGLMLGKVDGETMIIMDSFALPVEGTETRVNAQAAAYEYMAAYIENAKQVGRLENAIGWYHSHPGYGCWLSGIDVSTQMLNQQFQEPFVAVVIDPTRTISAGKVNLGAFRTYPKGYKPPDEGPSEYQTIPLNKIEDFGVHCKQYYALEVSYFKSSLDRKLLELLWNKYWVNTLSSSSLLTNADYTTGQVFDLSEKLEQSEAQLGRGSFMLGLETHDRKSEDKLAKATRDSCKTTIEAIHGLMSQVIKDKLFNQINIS
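Assay system: HEK293T-derived human Csn5 enzyme; quantity: 0.24 nM enzyme; medium: Tris/NaCl/DTT buffer, pH 7.5; also added: substrate SCFSkp2-Nedd8OG, 10 nM; doses: 12.5 µM compound; schedule: 90 min reaction at room temperature; signal: FP; read-out: % inhibition of substrate cleavage by Csn5; benchmarks: substrate-only high control, full reaction low control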
HNF4A DNA FP = change in binding of human HNF4 alpha to DNA; P41235; HNF4a-FITC DNA binding, fluorescence polarization, 1 h; activity change, % at 10 µM; 360,000 tested, 0.3% active; AID 1224865; in the data active = activity change above about 30%, passing the limit was not always enough
Rpn11 block = inhibitors of human proteasome Rpn11. 360,000 tested, 0.59% active. AID 588493. human 26S proteasome, Ub4-pepOG fluorescence polarization; 20S core pre-blocked with epoxomicin. inhibition, % at 20 µM;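 active = inhibition at 20 µM, scaled to each plate's controls, above about 33%, limit read from the data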
Target sequence (O00487 whole entry, looked up): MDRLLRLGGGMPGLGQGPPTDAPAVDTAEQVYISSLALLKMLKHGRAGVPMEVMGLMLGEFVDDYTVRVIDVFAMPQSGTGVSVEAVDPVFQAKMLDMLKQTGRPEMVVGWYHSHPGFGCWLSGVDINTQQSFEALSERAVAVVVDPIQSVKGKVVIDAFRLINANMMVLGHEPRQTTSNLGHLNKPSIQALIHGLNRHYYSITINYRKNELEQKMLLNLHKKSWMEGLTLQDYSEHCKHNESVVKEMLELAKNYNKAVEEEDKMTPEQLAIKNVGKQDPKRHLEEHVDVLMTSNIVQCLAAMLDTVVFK
ATG4B inhibitor = ATG4B (human) cysteine protease inhibition; Q9Y4P1; ATG4B cleavage of LC3-PLA2, NBD-HPC fluorescence, 1 h; inhibition, % at 8.33 µM; 340,000 tested, 0.51% active; in the data active = inhibition above about 40%
SENP1 FRET inh = SENP1 (human) catalytic domain inhibition | Q9P0U3 | recombinant SENP1 catalytic domain, CyPet-SUMO1-YPet FRET cleavage | inhibition, % at 10 µM | 360,000 tested, 0.21% active | AID 624204;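 active = inhibition at least 30% at 10 µM, raw YFP signal under a set limit, fluorescence ratio 0.5 to 1.5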;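 also: 0% = enzyme with DMSO and 100% = no enzyme wells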
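Material – human SENP1 catalytic domain · Input – SENP1 enzyme, 20 pM final · Compound dosing – single concentration of 10 µM compound, 0.5% DMSO final · Timing – enzyme reaction for 50 min at room temperature, dark · Measured by – FRET fluorescence in CFP and YFP emission channels · Control set – no-enzyme wells low, DMSO-plus-enzyme wells high control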
TPT1 inhibitor = inhibitors of Candida albicans tRNA 2'-phosphotransferase TPT1; recombinant caTPT1, FP RNA substrate dephosphorylation; AID 1962; inhibition, % at 5 µM; 300,000 tested, 0.81% active;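 active = inhibition above the mean of all tested compounds plus 3 SD, set per screening campaign, cut at about 24% in these data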;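 also: plate controls were DMSO alone for no effect and ferristatin control at 100 nM for full effect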
* = called active by the depositor; . = no result given.

SMILES | CSN inh | HNF4A DNA FP | Rpn11 block | ATG4B inhibitor | SENP1 FRET inh | TPT1 inhibitor
CCOC(=O)c1[nH]cnc1N=Nc1c(O)ccc2ccccc12 | -16 | -13 | -38 | -16 | 62* | -22
CCSc1nc(N)c(C#N)c(-c2ccco2)c1C#N | -1 | -1 | 8 | -11 | -7 | -2
Cc1ccc(S(=O)(=O)N2C[C@H]3[C@H]4C(=O)N(c5ccccc5)C(=O)[C@H]4CC(=O)[C@H]3[C@@H]2c2ccccc2F)cc1 | 111* | -4 | 6 | . | -10 | .
COc1ccc(CC(=O)OCC(=O)c2ccc(S(=O)(=O)N3CCCCC3)cc2)cc1 | 2 | 1 | 0 | -44 | 1 | .
O=C(NCc1ccccc1)C1C(c2ccc3c(c2)OCO3)=Nc2ccccc2N1C(=O)c1cccc2ccccc12 (stereo not given) | -3 | 3 | . | . | -2 | .
CCc1cc(C(=O)OC)c(NC(=O)CC2Nc3cc(C)c(C)cc3NC2=O)s1 (stereo not given) | 6 | 61* | . | 1 | -26 | 14
O=C(O)c1ccccc1-c1ccc(/C=C/c2cc(C(F)(F)F)[nH]c(=O)n2)o1 | -13 | 47 | . | -20 | -28 | .
O=C(C1CCN(c2ncnc3c2nc2n3CCCCC2)CC1)N1CCN(c2cccc(Cl)c2)CC1 | 2 | 4 | -9 | 47* | 1 | 0
CCOc1cc(CNc2ccc(O)cc2)ccc1OCc1ccc(Cl)cc1Cl | 44* | -1 | -2 | -1 | 16 | 0
Cc1cccc(C(=O)O/N=C(\N)Cc2cccc3ccccc23)c1 | -2 | 5 | 3 | 46* | 1 | 1
Cc1ccc2nc(SCc3nc4ccccc4c(=O)[nH]3)[nH]c2c1 | 9 | 3 | 2 | 0 | -38 | 4
CCOC(=O)C1=C(Cc2ccc(OC)cc2)C(=O)c2ccccc2C1=O | 1 | 1 | 1 | 31 | 40* | .
CCOC(=O)c1cc(NC(=O)c2ccccc2)c(=O)oc1C(F)(F)F | 14 | 46* | -1 | -8 | 3 | .
COc1cccc(Nc2ccc(N3CCCCC3)cc2)c1OC | -3 | -5 | 2 | 7 | 90* | .
CC(=O)N1CCc2c(sc(NC(=O)c3ccc([N+](=O)[O-])o3)c2C(N)=O)C1 | 8 | 3 | 11 | . | 8 | .
COc1cccc2cc(C(=O)NNC(=O)c3ccc(Br)cc3)c(=O)oc12 | 110* | 1 | 15 | 13 | 5 | 1
COc1ccc(C2CCc3cc(OC)c(OC)cc3C2NC=O)cc1OC (stereo not given) | 0 | 1 | -5 | . | 2 | .
Cc1nnc(SCC(=O)N2c3ccccc3CC2C)s1 (stereo not given) | 1 | 1 | 5 | -5 | 1 | 0
COc1ccc(S(=O)(=O)N2CCCCC2)cc1NC(=S)Nc1ccccc1 | 3 | -3 | -6 | -2 | 1 | 1
CCc1nc2ccc(C(=O)NCCCn3ccnc3)cn2c1N(C)Cc1cccs1 | 0 | 2 | 2 | . | -2 | .
CC1CCC(NC(=O)c2cccn2C)CC1 (stereo not given) | -6 | 5 | 4 | 11 | 3 | .
CCOc1ccc(NC(=O)/C(C#N)=C\c2ccc(N3CCCC3)c(C)c2)cc1 | 47* | 98 | . | -7 | -33 | .
CN1/C(=C/C(=O)c2ccc(Cl)cc2)Sc2cc3c(cc21)OCO3 | -9 | 45* | . | 0 | -29 | 19
O=C(COc1ccccc1)N[C@@H]1c2ccccc2CC[C@@H]1O | 57* | -1 | -2 | . | 0 | .
Nc1ccc(OCCCc2c(N)nc(N)nc2N)cc1 | 30 | 5 | 81* | 9 | 2 | -5
SMILES | CSN inh | HNF4A DNA FP | Rpn11 block | ATG4B inhibitor | SENP1 FRET inh | TPT1 inhibitor
COC(=O)c1c(NC(=O)COC(=O)c2ccccc2O)sc2c1CCCCC2 | -5 | -2 | -6 | -1 | 0 | 4
CC(/C=C1\SC(=S)N(NC(=O)c2cccc(O)c2)C1=O)=C\c1ccccc1 | -1 | -1 | -2 | 32 | -3 | 1
CC(C)CN1C(=O)NC(NC(=O)c2ccco2)(C(F)(F)F)C1=O (stereo not given) | -1 | 39* | 9 | 3 | 0 | -2
CCCCC1(c2ccc(F)cc2)NC(=O)N(CC(=O)Nc2ccc(N3CCOCC3)cc2)C1=O (stereo not given) | -3 | 1 | 2 | -3 | 3 | .
Cc1ccc(CNC(=O)c2cccc3c2C(=O)c2ccc(N4CCCCC4)cc2S3(=O)=O)cc1 | 31 | 38* | . | 0 | -31 | .
Cc1ccc(C(=O)N2CCC3CC2c2cc(-c4ccc5c(c4)OCO5)ccc23)cc1 (stereo not given) | -4 | 3 | 4 | 7 | 3 | .
Cc1nc(C)c(C(=O)OCC(=O)N(C)c2ccccc2)s1 | 0 | 3 | -3 | 3 | 0 | .
Oc1ccc(/C=N/N2CCCCC2)c(O)c1O | 21 | -2 | -16 | 0 | 38* | -9
CC(=O)NCCNc1nc2cc(-c3ccc(C)cc3)sc2c(=O)n1C | -4 | 3 | 5 | . | 0 | .
COc1ccc(NC(=O)c2ccc(S(=O)(=O)N3CC(C)OC(C)C3)cc2)cc1 (stereo not given) | 5 | 6 | 3 | -14 | 1 | .
C[C@H](CO)N1C[C@H](C)[C@H](CN(C)C(=O)NC2CCCCC2)Oc2ncc(Br)cc2C1=O | -3 | 2 | 3 | . | 1 | .
Cc1ccccc1S(=O)(=O)c1c(C)cc(C)n(C)c1=O | 43* | 2 | 5 | -9 | -1 | 3
O=C(CN1CCN(S(=O)(=O)c2ccc(F)c(F)c2)CC1)Nc1ccccc1C(=O)NC1CC1 | -1 | -1 | 0 | -17 | 0 | .
O=C(N/N=C/c1ccc(O)c2ncccc12)c1cccc(Br)c1 | 0 | -10 | 38 | -3 | 52* | 2
Cc1ccc(OC(=O)c2cc(C)nn2C(C)(C)C)cc1 | 7 | -4 | 1 | -1 | 3 | -4
Cc1ccc(-c2nnn(CCC(=O)N3CCCCC3C)n2)cc1 (stereo not given) | 4 | 0 | 0 | 4 | 2 | -2
CN(Cc1ccco1)C(=O)Cn1cc(S(=O)(=O)N2CCCC2)c(S(=O)(=O)N2CCCC2)c1 | -2 | -4 | -6 | 1 | -3 | -1
CCCN1C(=O)/C(=C/c2c(N3CCNC(=O)C3CC(=O)OCC)nc3c(C)cccn3c2=O)SC1=S (stereo not given) | -78 | 3 | . | -23 | -33 | 137*
N#Cc1ccc(Nc2nc(-c3ccc(O)cc3O)cs2)cc1C(F)(F)F | 3 | 4 | 5 | 41* | -15 | .
Cc1ccc(SCCNC(=O)/C=C/c2ccc(Cl)cc2)cc1 | 2 | -2 | 2 | 10 | 3 | -1
Cc1ccn2c(NC3CCCCC3)c(-c3ccc(SC4CCCCC4)cc3)nc2c1 | 19 | 54* | . | . | -20 | .
CC1CCN(C(=O)c2[nH]cnc2C(=O)Nc2ccccc2F)CC1 | 6 | 0 | -4 | . | 1 | .
